# Assay results reported in ChEMBL document CHEMBL1275379, “Indazolylpyrazolopyrimidine as highly potent B-Raf inhibitors with in vivo activity” (J Med Chem, 2010).
# Calls of active or inactive are those of the source. The calls are words filed in the database; no cut-off is given here.
# Legend:
# [1] = Half life in nude mouse liver microsomes; type: ADME, Microsome
# [2] = target: T1, Serine/threonine-protein kinase B-raf (Homo sapiens, UniProt P15056); assay: Inhibition of BRAF
# A-375 [3] = assay: Growth inhibition of human A375 cells after 4 days by MTT assay; type: functional, cell-based; conditions: A-375, 96 h
# [4] = target: RAC-alpha serine/threonine-protein kinase (Homo sapiens) (UniProt P31749); assay: Inhibition of AKT1 at 1 uM
# [5] = target: T1, Serine/threonine-protein kinase B-raf; assay: Inhibition of BRAF at 1 uM
# [6] = target: Tyrosine-protein kinase BTK (Homo sapiens) (UniProt Q06187); assay: Inhibition of BTK at 1 uM
# [7] = target: Serine/threonine-protein kinase Chk2 (Homo sapiens) (UniProt O96017); assay: Inhibition of CHEK2 at 1 uM
# [8] = target: Tyrosine-protein kinase CSK (Homo sapiens) (UniProt P41240); assay: Inhibition of CSK at 1 uM
# [9] = target: Receptor tyrosine-protein kinase erbB-2 (Homo sapiens) (UniProt P04626); assay: Inhibition of ERBB2 at 1 uM
# [10] = target: Fibroblast growth factor receptor 1 (Homo sapiens) (UniProt P11362); assay: Inhibition of FGFR1 at 1 uM
# [11] = target: Receptor-type tyrosine-protein kinase FLT3 (Homo sapiens) (UniProt P36888); assay: Inhibition of FLT3 at 1 uM
# [12] = target: Glycogen synthase kinase-3 beta (Homo sapiens) (UniProt P49841); assay: Inhibition of GSK3B at 1 uM
# [13] = target: Insulin-like growth factor 1 receptor (Homo sapiens) (UniProt P08069); assay: Inhibition of IGF1R at 1 uM
# [14] = target: Inhibitor of nuclear factor kappa-B kinase subunit beta (Homo sapiens) (UniProt O14920); assay: Inhibition of IKBKB at 1 uM
# [15] = target: Mast/stem cell growth factor receptor Kit (Homo sapiens) (UniProt P10721); assay: Inhibition of KIT at 1 uM
# [16] = target: Dual specificity mitogen-activated protein kinase kinase 1 (Homo sapiens) (UniProt Q02750); assay: Inhibition of MAP2K at 1 uM
# [17] = target: Serine/threonine-protein kinase Nek2 (Homo sapiens) (UniProt P51955); assay: Inhibition of NEK2 at 1 uM
# [18] = target: Platelet-derived growth factor receptor alpha (Homo sapiens) (UniProt P16234); assay: Inhibition of PDGFRA at 1 uM
# [19] = target: Serine/threonine-protein kinase PLK1 (Homo sapiens) (UniProt P53350); assay: Inhibition of PLK1 at 1 uM
# [20] = target: Protein kinase C delta type (Homo sapiens) (UniProt Q05655); assay: Inhibition of PRKCD at 1 uM
# [21] = target: Tyrosine-protein kinase ABL1 (Homo sapiens, UniProt P00519); assay: Inhibition of ABL1
# Ephrin type-A receptor 1 = Ephrin type-A receptor 1 (Homo sapiens, UniProt P21709); assay: Inhibition of EPHA1
# [22] = target: Tyrosine-protein kinase Lck (Homo sapiens, UniProt P06239); assay: Inhibition of LCK
# [23] = target: T2, RAF proto-oncogene serine/threonine-protein kinase (Homo sapiens, UniProt P04049); assay: Inhibition of C-raf
# [24] = target: Proto-oncogene tyrosine-protein kinase receptor Ret (Homo sapiens, UniProt P07949); assay: Inhibition of RET
# Angiopoietin-1 receptor [25] = target: T3, Angiopoietin-1 receptor (Homo sapiens, UniProt Q02763); assay: Inhibition of TEK
# [26] = target: Tyrosine-protein kinase Yes (Homo sapiens, UniProt P07947); assay: Inhibition of YES1
# [27] = Half life in nude mouse; type: ADME, organism-based; conditions: in vivo
# [28] = AUC (infinity) in nude mouse at 10 mg/kg, po; type: ADME, organism-based; parameters: time infinity, dose 10 mg/kg, route oral; conditions: plasma
# [29] = Drug level in tumor tissue of human A375 cells xenografted nude mouse at 25 mg/kg, po after 24 hrs; type: ADME, organism-based, Neoplasm, A-375; parameters: dose 25 mg/kg, route oral; conditions: read-out: Drug uptake
# [30] = Drug level in plasma of human A375 cells xenografted nude mouse at 25 mg/kg, po after 24 hrs; type: ADME, organism-based, A-375; parameters: dose 25 mg/kg, route oral; conditions: read-out: Drug uptake
# Mus musculus = assay: Inhibition of BRAF-mediated ERK phosphorylation in human A375 cells xenografted nude mouse at 50 mg/kg, iv after 24 hrs; type: functional, organism-based; parameters: dose 50 mg/kg; conditions: A-375
# A-375 [31] = assay: Antitumor activity against human A375 cells xenografted in nude mouse assessed as tumor growth inhibition at 7.5 mg/kg, po; type: functional; conditions: read-out: TGI
# In short: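 A375 xenografts in nude mice dosed orally once daily; n = 10 per arm; tumour size measured by caliper at set times; error shown as standard deviation.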
# COLO 205 = assay: Antitumor activity against human COLO205 cells xenografted in nude mouse assessed as tumor growth inhibition at 7.5 mg/kg, po; type: functional, organism-based; parameters: dose 7.5 mg/kg
# [32] = target: Epidermal growth factor receptor (Homo sapiens, UniProt P00533)
# [33] = target: T2, RAF proto-oncogene serine/threonine-protein kinase; conditions: 1 uM
# Angiopoietin-1 receptor [34] = target: T3, Angiopoietin-1 receptor; conditions: 1 uM
# T1 sequence (P15056 whole entry): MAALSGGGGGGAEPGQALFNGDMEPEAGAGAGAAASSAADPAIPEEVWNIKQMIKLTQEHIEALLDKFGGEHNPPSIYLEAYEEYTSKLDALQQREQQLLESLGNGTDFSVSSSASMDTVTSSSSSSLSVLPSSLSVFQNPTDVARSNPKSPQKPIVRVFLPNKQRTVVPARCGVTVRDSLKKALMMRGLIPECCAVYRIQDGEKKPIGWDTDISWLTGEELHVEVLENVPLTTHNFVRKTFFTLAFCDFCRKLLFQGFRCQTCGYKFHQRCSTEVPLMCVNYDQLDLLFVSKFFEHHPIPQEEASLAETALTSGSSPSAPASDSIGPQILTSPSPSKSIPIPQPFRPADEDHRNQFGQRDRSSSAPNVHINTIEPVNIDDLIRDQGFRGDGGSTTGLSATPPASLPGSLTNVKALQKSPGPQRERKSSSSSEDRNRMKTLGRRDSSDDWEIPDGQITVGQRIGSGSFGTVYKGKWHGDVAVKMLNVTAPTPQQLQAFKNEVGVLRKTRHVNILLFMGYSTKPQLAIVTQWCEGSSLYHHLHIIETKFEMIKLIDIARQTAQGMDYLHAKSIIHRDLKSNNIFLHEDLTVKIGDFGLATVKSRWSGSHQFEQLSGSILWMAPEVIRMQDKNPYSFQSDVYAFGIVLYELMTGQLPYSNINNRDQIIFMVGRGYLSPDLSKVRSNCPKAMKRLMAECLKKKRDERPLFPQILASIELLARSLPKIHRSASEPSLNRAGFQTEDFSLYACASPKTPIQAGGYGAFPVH
# T3 sequence (Q02763 whole entry): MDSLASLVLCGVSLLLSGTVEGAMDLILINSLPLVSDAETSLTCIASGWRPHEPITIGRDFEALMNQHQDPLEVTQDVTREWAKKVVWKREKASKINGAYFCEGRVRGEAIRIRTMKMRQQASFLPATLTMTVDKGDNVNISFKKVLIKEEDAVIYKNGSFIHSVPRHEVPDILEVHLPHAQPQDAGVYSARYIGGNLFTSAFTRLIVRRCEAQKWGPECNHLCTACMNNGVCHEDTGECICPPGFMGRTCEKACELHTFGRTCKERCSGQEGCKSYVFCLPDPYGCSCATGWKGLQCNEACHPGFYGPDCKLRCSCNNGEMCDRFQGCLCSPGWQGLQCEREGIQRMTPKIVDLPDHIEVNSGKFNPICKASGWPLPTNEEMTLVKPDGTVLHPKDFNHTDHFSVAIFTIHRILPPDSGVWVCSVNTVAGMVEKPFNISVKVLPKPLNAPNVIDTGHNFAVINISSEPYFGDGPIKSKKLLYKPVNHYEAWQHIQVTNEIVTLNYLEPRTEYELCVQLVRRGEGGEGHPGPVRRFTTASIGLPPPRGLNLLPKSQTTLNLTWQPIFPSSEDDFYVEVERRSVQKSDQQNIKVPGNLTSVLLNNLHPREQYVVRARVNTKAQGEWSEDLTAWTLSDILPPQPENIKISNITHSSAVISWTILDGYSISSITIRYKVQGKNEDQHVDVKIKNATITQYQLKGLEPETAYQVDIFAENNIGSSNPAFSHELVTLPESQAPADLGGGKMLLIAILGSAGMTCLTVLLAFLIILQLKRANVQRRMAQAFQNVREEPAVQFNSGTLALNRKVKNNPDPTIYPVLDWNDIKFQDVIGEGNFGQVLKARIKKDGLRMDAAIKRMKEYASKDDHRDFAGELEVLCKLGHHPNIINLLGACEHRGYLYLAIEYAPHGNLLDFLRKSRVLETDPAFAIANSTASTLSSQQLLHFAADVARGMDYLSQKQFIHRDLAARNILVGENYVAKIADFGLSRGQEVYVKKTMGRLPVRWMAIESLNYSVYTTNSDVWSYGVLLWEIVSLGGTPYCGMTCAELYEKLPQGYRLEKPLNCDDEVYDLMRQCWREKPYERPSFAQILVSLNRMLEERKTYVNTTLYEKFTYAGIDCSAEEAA
# T2 sequence (P04049 whole entry): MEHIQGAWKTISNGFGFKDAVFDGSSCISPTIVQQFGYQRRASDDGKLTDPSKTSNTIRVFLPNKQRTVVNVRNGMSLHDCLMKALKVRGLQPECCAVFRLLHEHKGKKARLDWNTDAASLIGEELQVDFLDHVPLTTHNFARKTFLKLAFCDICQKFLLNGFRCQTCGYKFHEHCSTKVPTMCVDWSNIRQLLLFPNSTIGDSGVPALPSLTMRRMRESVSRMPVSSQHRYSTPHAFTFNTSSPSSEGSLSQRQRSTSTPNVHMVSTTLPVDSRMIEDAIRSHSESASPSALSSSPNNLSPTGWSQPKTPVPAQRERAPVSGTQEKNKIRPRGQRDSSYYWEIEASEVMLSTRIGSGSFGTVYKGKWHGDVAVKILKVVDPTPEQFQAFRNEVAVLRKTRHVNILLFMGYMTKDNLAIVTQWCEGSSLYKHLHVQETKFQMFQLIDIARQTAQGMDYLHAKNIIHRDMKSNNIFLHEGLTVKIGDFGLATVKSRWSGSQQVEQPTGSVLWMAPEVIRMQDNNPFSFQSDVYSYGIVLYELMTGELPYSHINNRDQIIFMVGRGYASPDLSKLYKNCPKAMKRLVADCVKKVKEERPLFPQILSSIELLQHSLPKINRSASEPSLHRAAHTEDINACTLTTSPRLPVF
# Sequence of Serine/threonine-protein kinase Nek2 (Homo sapiens) (P51955 whole entry): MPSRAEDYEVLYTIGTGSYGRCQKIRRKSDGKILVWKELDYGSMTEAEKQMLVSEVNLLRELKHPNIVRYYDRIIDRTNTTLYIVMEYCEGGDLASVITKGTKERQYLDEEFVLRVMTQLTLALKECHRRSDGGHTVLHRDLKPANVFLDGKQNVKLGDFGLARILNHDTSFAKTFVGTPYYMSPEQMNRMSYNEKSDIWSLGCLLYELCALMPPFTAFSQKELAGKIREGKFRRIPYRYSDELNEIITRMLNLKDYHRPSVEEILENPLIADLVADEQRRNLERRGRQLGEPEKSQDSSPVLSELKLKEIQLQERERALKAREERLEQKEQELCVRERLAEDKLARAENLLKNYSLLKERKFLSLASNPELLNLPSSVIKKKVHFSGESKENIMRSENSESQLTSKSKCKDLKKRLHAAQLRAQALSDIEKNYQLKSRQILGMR
# Sequence of Fibroblast growth factor receptor 1 (Homo sapiens) (P11362 22-822 limits assumed): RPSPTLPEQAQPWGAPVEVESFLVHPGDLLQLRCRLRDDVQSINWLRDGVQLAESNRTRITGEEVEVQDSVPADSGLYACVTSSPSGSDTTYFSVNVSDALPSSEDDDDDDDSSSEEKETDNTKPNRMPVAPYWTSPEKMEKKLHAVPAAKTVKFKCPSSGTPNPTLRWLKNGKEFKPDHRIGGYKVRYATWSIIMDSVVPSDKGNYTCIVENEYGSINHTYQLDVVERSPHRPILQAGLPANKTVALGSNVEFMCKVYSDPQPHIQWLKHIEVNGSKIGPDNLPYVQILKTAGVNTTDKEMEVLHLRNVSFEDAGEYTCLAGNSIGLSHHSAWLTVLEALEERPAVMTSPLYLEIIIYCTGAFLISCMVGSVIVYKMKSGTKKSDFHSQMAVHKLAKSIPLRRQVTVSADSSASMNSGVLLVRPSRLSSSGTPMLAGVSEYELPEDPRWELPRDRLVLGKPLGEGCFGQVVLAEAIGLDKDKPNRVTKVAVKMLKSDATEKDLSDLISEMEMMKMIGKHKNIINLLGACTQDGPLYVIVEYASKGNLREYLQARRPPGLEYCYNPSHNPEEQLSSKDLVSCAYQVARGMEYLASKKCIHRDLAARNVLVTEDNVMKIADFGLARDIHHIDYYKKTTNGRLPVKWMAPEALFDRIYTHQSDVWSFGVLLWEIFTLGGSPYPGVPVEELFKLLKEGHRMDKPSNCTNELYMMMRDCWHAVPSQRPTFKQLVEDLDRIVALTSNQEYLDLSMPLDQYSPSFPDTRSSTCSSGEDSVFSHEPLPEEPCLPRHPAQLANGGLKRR
# Sequence of Receptor-type tyrosine-protein kinase FLT3 (Homo sapiens) (P36888 whole entry): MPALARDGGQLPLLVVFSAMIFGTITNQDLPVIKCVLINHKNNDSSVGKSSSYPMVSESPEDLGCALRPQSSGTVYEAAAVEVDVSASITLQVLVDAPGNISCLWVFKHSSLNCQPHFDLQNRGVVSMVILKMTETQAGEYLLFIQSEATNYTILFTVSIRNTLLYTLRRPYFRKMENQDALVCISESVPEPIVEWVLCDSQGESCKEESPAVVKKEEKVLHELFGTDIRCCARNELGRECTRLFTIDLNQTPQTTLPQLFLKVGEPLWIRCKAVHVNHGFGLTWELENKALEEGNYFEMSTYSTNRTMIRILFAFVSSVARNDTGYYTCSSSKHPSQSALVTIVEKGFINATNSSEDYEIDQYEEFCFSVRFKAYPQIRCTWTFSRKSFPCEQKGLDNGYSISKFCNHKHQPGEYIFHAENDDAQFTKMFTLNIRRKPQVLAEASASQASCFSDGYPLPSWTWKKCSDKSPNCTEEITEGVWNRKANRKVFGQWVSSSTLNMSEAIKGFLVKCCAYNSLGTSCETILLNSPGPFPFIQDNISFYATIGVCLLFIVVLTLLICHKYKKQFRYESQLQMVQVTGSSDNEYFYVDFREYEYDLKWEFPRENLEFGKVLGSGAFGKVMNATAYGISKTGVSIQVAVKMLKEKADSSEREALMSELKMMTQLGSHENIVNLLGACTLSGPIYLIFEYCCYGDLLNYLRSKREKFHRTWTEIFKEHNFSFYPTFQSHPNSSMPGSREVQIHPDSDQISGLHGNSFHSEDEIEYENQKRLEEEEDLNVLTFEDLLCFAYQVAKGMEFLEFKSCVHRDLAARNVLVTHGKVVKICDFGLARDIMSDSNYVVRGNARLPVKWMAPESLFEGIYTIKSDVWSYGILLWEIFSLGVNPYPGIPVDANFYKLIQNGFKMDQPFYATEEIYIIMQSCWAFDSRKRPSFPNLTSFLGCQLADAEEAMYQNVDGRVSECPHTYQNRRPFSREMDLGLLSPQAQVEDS
smiles,measurement,setting,value
CN1C[C@@H]2C[C@H]1CN2c1cc(F)c(-c2ccnc3c(-c4cccc5[nH]ncc45)c(-c4ccncc4)nn23)c(F)c1,half-life,[1],> 0.5 h
same,IC50,[2],0.16 nM
same,IC50,A-375 [3],24 nM
same,inhibition,[4],5%
same,inhibition,[5],100%
same,inhibition,[6],48%
same,inhibition,[7],7%
same,inhibition,[8],19%
same,inhibition,[9],37%
same,inhibition,[10],63%
same,inhibition,[11],23%
same,inhibition,[12],35%
same,inhibition,[13],5%
same,inhibition,[14],5%
same,inhibition,[15],9%
same,inhibition,[16],12%
same,inhibition,[17],6%
same,inhibition,[18],5%
same,inhibition,[19],11%
same,inhibition,[20],10%
same,IC50,[21],286 nM
same,IC50,Ephrin type-A receptor 1,95.3 nM
same,IC50,[22],505 nM
same,IC50,[23],8.52 nM
same,IC50,[24],160 nM
same,IC50,Angiopoietin-1 receptor [25],293 nM
same,IC50,[26],246 nM
same,half-life,[27],3.5 h
same,AUC(0-inf),[28],4000 ng·h/mL
same,concentration at 24 h,[29],6.1 µM
same,concentration at 24 h,[30],0.06 µM
same,inhibition,Mus musculus,Active
same,inhibition in vivo at 7.5 mg/kg,A-375 [31],39%
same,TGI,COLO 205,Active
same,IC50,[32],173 nM
same,inhibition,[33],88%
same,inhibition,Angiopoietin-1 receptor [34],81%
